# Assay outcomes: PubChem, several laboratories
# An excerpt weighted towards active compounds, which were near 2.9% of everything screened.
# iPSC survival up – increases survival of single human iPS cells; hiPSC single-cell survival, ATPlite luminescence; 100% = ROCK inhibitor wells, 0% = DMSO; survival enhancement, % at 20 µM; 360,000 compounds, 0.044% hits; in the data active means survival enhancement above about 18%;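 further: cells exposed to compounds for 16 hours before the ATP read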
# T cruzi inh – blocks replication of Trypanosoma cruzi | T. cruzi beta-gal in NIH3T3, luminescence, 90 h | 300,000 compounds, 1.4% hits | AID 1885 | inhibition, % (concentration not given with the values);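 active means mean inhibition across valid replicates above about 55%, limit read from the data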;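 further: signal also drops with host cell toxicity which is not excluded here; higher percent means less beta-gal luminescence so fewer parasites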
#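 System: mouse NIH/3T3 fibroblasts infected with β-gal-expressing T. cruzi Tulahuen C4 / Input: NIH/3T3 cells, 5,000 per well / Buffer or medium: Low-serum DMEM with 2% FBS / Probe or stimulus: 5000 reporter trypomastigotes per well / Schedule: ≥90 h infection period, 3 h prior cell attachment / Measured by: GalScreen luminescence, 60 min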
# MIN6 prolif-1 – inducers of beta-cell replication in MIN6 cells | MIN6 cells proliferation, ATPlite luminescence, 48 h; cells starved in 0.2% serum; 100% = growth in 10% serum | proliferation, % at 10 µM | 330,000 compounds, 0.29% hits;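 active means compounds whose signal lies at least 3.5 SD above the mean of all wells on their plate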
# Rev-erbA mod – modulators of human Rev-erb alpha DNA binding. P20393. Rev-erbα–FITC-DNA binding, fluorescence polarization, 90 min. activity, % at 10 µM. 370,000 compounds, 0.79% hits;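 active means activity above about 14%, limit read from the data; passing the limit was not always enough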
# Target sequence (P20393 whole entry, looked up): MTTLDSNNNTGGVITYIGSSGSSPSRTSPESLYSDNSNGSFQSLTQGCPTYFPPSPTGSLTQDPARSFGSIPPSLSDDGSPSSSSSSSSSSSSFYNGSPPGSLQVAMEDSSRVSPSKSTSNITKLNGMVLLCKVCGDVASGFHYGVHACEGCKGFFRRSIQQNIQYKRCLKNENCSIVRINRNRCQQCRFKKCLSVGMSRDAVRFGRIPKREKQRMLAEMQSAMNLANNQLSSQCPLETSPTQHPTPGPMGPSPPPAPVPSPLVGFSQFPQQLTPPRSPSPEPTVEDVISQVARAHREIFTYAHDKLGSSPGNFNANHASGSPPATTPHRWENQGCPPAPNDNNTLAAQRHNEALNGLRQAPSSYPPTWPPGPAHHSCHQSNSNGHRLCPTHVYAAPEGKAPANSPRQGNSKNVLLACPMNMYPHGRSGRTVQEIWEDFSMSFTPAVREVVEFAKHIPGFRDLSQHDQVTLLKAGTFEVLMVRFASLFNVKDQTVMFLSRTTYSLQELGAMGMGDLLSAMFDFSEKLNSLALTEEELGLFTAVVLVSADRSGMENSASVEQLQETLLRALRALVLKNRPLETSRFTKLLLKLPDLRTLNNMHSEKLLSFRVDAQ
# H9c2 TAG inh – reduces triacylglycerol accumulation in H9c2 cells. Nile Red lipid (TAG) fluorescence; cells loaded with 200 µM oleic acid. inhibition, % at 12.5 µM. 230,000 compounds, 0.66% hits. AID 651582;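 active means pattern-corrected inhibition of lipid staining of at least 50% with the nuclear-stain viability signal not falling by more than 50%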
# PG9 binder – binds the HIV-1 gp120 antibody PG9 | TR-FRET gp120-PG9 antibody binding | inhibition, % at 6.7 µM | 360,000 compounds, 0.43% hits; in the data active means inhibition above about 8.5%
# MIN6 prolif-2 – confirmation of inducers of beta-cell replication in MIN6 cells; shares compounds with MIN6 prolif-1; MIN6 beta-cell proliferation, ATPlite luminescence, 48 h; cells kept in 0.2% serum; scaled between 0.2% and 10% serum; proliferation increase, % at 50 µM; 920 tested, under 10 active; AID 463095;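 active means proliferation increase above 40% at any of the four tested concentrations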
# Hits are given with their value; – = inactive; · = not tested or not shown.
SMILES,iPSC survival up,T cruzi inh,MIN6 prolif-1,Rev-erbA mod,H9c2 TAG inh,PG9 binder,MIN6 prolif-2
O=C1CCCN1c1ccc(Br)cc1,–,–,7.2,–,·,–,–
CCOC(=O)c1[nH]c2ccc(OCC)cc2c1NC(=O)CN1CCC2(CC1)OCCO2,–,–,–,–,·,–,·
CC(=O)CSc1nnc(CN2C(=O)CSc3ccc(C(F)(F)F)cc32)n1C,–,–,–,–,–,–,·
Cn1c2c(c(=O)n(C)c1=O)C(C(F)(F)F)(C(F)(F)F)N=C(c1ccc(Cl)cc1)N2,–,–,–,·,·,·,·
CC(=O)N1c2ccc(S(=O)(=O)N3CCCC3)cc2CC1C(=O)NCc1ccc(OC(C)C)cc1 (stereo unspecified),–,–,–,–,·,–,·
CC(C)CCNc1ncnc2c1cnn2Cc1ccccc1Cl,–,–,–,–,·,–,·
O=C1CN(c2nc(-c3cccnc3)nc3scc(-c4ccccc4)c23)CCN1,–,63,–,–,–,–,·
CCOc1ccc(CN(C)CC(=O)Nc2cccc(S(=O)(=O)N(C)c3ccccc3)c2)cc1,–,72.8,–,–,–,–,·
CCN(CC(=O)Nc1c(F)cccc1F)C(=O)Cn1[nH]c(=O)c2ccccc2c1=O,–,·,11.3,–,–,–,–
COc1ccc(S(=O)(=O)Cc2ccc(C(=O)NCCc3cc(OC)ccc3OC)o2)cc1,–,–,7.5,–,–,–,–
CC(C)(C)c1nc(SCC(=O)Nc2nc3c(s2)CCCC3)c2ccccc2n1,–,59,–,–,·,–,·
COc1ccc(Br)cc1C(=O)Nc1ccccc1N1CCCC1,–,–,–,–,–,–,·
CNCC(O)Cn1c2c(c3ccccc31)CCCC2 (stereo unspecified),–,–,–,–,–,–,·
C=CCn1c(SCC(=O)Nc2ccc(C(=O)OC(C)C)cc2)nnc1-c1cccs1,–,–,–,–,–,–,·
CC(C)CNC(=O)CN(C1CCCCC1)S(=O)(=O)c1ccccc1,–,–,9.1,–,–,–,–
CCCC(=O)Nc1nn(CC)c2nc3ccc(C)cc3cc12,–,–,9.5,–,·,–,–
Cc1cc2c(ncn2C(C)C)c(NS(=O)(=O)c2ccc(F)cc2)c1C,–,–,8.9,–,–,–,–
Cc1c(NS(=O)(=O)c2cccc(C(=O)O)c2)c(=O)n(-c2ccccc2)n1C,–,–,4.9,–,·,–,–
O=C1CSC(c2ccc(Cl)cc2)N1Nc1nc(N2CCOCC2)nc(N2CCOCC2)n1 (stereo unspecified),–,–,9.7,–,–,–,–
CCCn1c(-c2cc(OC)c(OC)c(OC)c2)nc2c1c(=O)[nH]c(=O)n2Cc1ccccc1,–,–,–,–,·,–,·
Cc1c(-c2ccccc2)[n+](=O)c2c(n1[O-])CCC2,–,–,8.9,–,–,–,–
Cc1ccc(NC(=O)c2cc3c(s2)CCCC3)cc1S(=O)(=O)Nc1ccccc1Cl,–,–,–,–,·,–,·
O=C(NCc1ccccc1)C1CCC1,–,–,–,–,·,–,·
CN(c1nc2nonc2nc1NC1CC1)C1CCOC1 (stereo unspecified),–,–,7.6,–,–,–,–
CCCCC(=O)Nc1ccccc1C#N,–,–,5.8,–,·,–,–
SMILES,iPSC survival up,T cruzi inh,MIN6 prolif-1,Rev-erbA mod,H9c2 TAG inh,PG9 binder,MIN6 prolif-2
O=C(Nc1ccc(Br)cc1)c1ccc(Br)c(S(=O)(=O)Nc2cccnc2)c1,–,–,–,–,·,–,·
COc1cc(CNS(=O)(=O)c2ccc3c(c2)CC(C)N3C(C)=O)cc(OC)c1OC (stereo unspecified),–,–,–,–,·,–,·
O=C(Cc1n[nH]c(=O)c2ccccc12)OCC(=O)c1ccc(F)cc1,–,–,–,–,–,–,·
Cc1ccc2cc(-c3noc(C4CCCO4)n3)c(=O)[nH]c2c1 (stereo unspecified),–,–,–,–,–,–,·
Cn1c(=N)n(CC(=O)c2ccc(Br)s2)c2ccccc21,–,–,–,–,–,–,·
CCOC(=O)/C(C#N)=C1/C=C(C)c2ccccc2N1,–,–,7.1,–,–,–,–
O=C(Cn1cnc2ccccc21)Nc1cccc([N+](=O)[O-])c1,–,–,8.2,–,–,–,–
COc1cc(-c2cnc3c(NC=O)cc(-c4ccccc4)cn23)cc(OC)c1OC,–,·,·,–,–,–,·
O=C(NC(=S)Nc1ccccc1N1CCOCC1)c1cccc([N+](=O)[O-])c1,–,–,–,–,–,–,·
CC(=O)c1ccc(N2CCN(C(=O)COc3ccc(F)cc3)CC2)c(F)c1,–,–,–,–,·,–,·
Cc1cnc(C(=O)OCC(=O)c2c[nH]c3ccccc23)cn1,–,·,–,–,–,–,·
COc1ccc(OCCOC(=O)c2[nH]c(C)c(C(C)=O)c2C)cc1,–,–,–,–,–,–,·
Cc1c(-c2ccc(Cl)cc2)[n+](=O)c2c(n1[O-])CCCC2,–,–,–,–,–,–,·
Cc1ccc(Sc2nnc(Cc3ccccc3)c3ccccc23)cc1,–,62,–,–,·,–,·
COc1cccc(/C=N/NC(=O)c2c(C)nc3ccc(Cl)cn23)c1OC,–,–,–,–,·,–,·
COc1cc(CNCCCN2CCOCC2)cc(Br)c1OCc1ccc(Cl)cc1,–,59,–,–,–,–,·
CCCCN(CC)C(=O)c1cc2c(=O)n3cccc(C)c3nc2s1,–,–,11,–,·,–,–
CCN(CC)Cc1c(C(=O)N/N=C/c2ccc(C)o2)nnn1-c1nonc1N,–,–,0.0,–,·,–,–
CC/C(=N/NC(=O)c1ccc(Br)cc1)c1ccc(OCCN2CCOCC2)cc1,–,–,–,–,·,–,·
COc1cc(C2CC(=O)c3cnc(N4CCN(Cc5ccccc5)CC4)nc3C2)cc(OC)c1OC (stereo unspecified),–,–,–,–,–,–,·
CC(C)N(Cc1nc(-c2ccccc2)no1)C(=O)CN(C)S(=O)(=O)c1ccc(Br)cc1,–,–,–,–,·,–,·
Cc1nc(N2CCOCC2)nc(N2CCCCC2C)c1[N+](=O)[O-] (stereo unspecified),–,–,8.1,–,–,–,–
COc1cccc(C(=O)/C=C2\NCCc3cc(OC)c(OC)cc32)c1,–,–,16,–,·,–,–
Cc1[nH]c2ccccc2c1SCC(=O)O,–,–,–,–,·,–,·
CCOC(=O)c1nnn(-c2nonc2N)c1-c1ccc(OC)cc1,–,–,–,–,–,–,·
O=C(Cc1cccs1)N/N=C\c1ccccc1,·,·,·,–,·,·,·
NC(=O)c1cc(S(=O)(=O)NCCc2ccc(S(N)(=O)=O)cc2)cs1,–,–,5.5,–,·,–,–
